pIC50: −log10 of the molar value.

In the first test the test system is Trypanosoma cruzi. The test is described as follows: Inhibition of Trypanosoma cruzi recombinant Trans-sialidase at 0.4 mM.
Settings: not given
Put shortly: (§1)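 Recombinant His-tagged TcTS was expressed in E. coli with IPTG induction at 18 °C, then purified by metal-affinity and anion-exchange chromatography. Enzyme (0.33 mg/mL stock) and inhibitor were preincubated 10 min at 25 °C in 20 mM Tris-HCl pH 7.5. The reaction was started with MuNANA (1 mM stock) and methylumbelliferone release read continuously for 10 min at 25 °C (ex 322/em 448 nm). Percentage activity is the mean of ≥3 independent runs. I50 was fitted as V=100%/{1+([I]/I50)^s}.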
The term inhibition denotes the change of the read-out against control, counted positive when it falls. `NC(N)=Nc1cc(C(=O)O)ccc1SCc1ccccc1`: the inhibition was 43%.

A further test deals with Trypanosoma cruzi. The test is described as follows: Inhibition of Trypanosoma cruzi recombinant Trans-sialidase at 0.5 mM.
Settings: not given
Put shortly:
as §1
Turning to `NC(N)=Nc1cc(C(=O)O)ccc1NC(=O)Cc1ccccc1`, the inhibition was 54%.

Biological target in another test: not listed separately
Nature of the test: Inhibition of Trypanosoma cruzi recombinant Trans-sialidase. The conditions noted are these: read-out: I50. Put shortly: as §1
Take `CC(=S)Nc1ccc(C(=O)O)nc1`: the pIC50 was 3.27. With `CNC(=O)c1ccc(C(=O)O)cc1NC(=N)N`, the pIC50 was 3.12. For the molecule `CC(=O)Nc1cc(C(=O)O)ccc1N1CCOCC1`, the pIC50 was 3.24.

On to `Nc1cc(C(=O)O)ccc1NCc1cccnc1`, for which the pIC50 was 3.13. On to `NCC(=O)Nc1cc(C(=O)O)ccc1SCc1ccccc1`, for which the pIC50 was 3.00. On the same count and under the same terms, as for `Nc1cc(C(=O)O)ccc1NC(=O)Cc1ccccc1`, the figure is 2.92; as for `CC(=O)Nc1ccc(C(=O)O)cc1CO`, 3.27. On to `Nc1cc(C(=O)O)ccc1SCc1ccccc1`, for which the pIC50 was 3.15. On the same count and under the same terms, the same measure for `CC(=O)Nc1ccc(C(=O)O)nc1N`: 3.36.

A further test relates to Trypanosoma cruzi. Particulars: at 1 mM.
For `NC(N)=Nc1cc(C(=O)O)cc(CCO)c1N`, the inhibition was determined as 0%.

Consider `CC(=O)Nc1ccc(C(=O)O)cc1/C=N/O`, for which the inhibition turned out to be 24%. For `N=C(N)Nc1cc(/C=N/O)cc(C(=O)O)c1`, the inhibition was determined as 35%. As to `NC(N)=Nc1cc(C(=O)O)ccc1NCc1ccccc1`, the inhibition came out at 9%.

As for `CC(=O)Nc1ccc(C(=O)O)cc1CC(O)CO` (stereo in doubt; 32), the inhibition came to 0%.

Take `O=C(CN1CCOCC1)Nc1ccc(C(=O)O)cc1`: the inhibition was found to be 0%. Take `CS(=O)(=O)Nc1c(/C=N/O)cc(C(=O)O)cc1N=C(N)N`: the inhibition was found to be 46%. As to `CC(=O)Nc1ccc(C(=O)O)cc1CCN`, the inhibition was found to be 25%. For `CS(=O)(=O)Nc1ccc(C(=O)O)cc1C(O)CN` (stereo unspecified), the inhibition came out at 17%. On the same count and under the same terms, as for `CC(=O)Nc1ccc(C(=O)O)cc1CC(O)CO` (stereo in doubt; 31), the figure is 17%; as for `CC(=O)Nc1ccc(C(=O)O)nc1`, 22%; as for `CC(=O)Nc1cnc(C(=O)O)cc1N`, 14%. For the molecule `C[S+]([O-])Nc1ccc(C(=O)O)cc1N=C(N)N` (stereo unspecified), the inhibition came to 29%. For `CC(=O)Nc1c(CCO)cc(C(=O)O)cc1N=C(N)N`, the inhibition turned out to be 0%. On the same count and under the same terms, the same measure for `CC(=O)Nc1ccc(C(=O)O)cc1`: 0%; for `CS(=O)(=O)Nc1c(CO)cc(C(=O)O)cc1N=C(N)N`: 11%.

With `CC(=O)Nc1ccc(C(=O)O)cc1CC(N)=O`, the inhibition worked out at 0%. On the same count and under the same terms, as for `CC(=O)Nc1ccc(C(=O)O)cc1CCO`, the figure is 16%; as for `CS(=O)(=O)Nc1ccc(C(=O)O)nc1`, 25%.

A further test concerns Trypanosoma cruzi. The test is described as follows: Apparent activation of Trypanosoma cruzi recombinant Trans-sialidase. Particulars: concentration not given here. Put shortly: as §1
In the case of `N=C(N)Nc1cc(CCN)cc(C(=O)O)c1`, the inhibition is -19%.

For the origin of these results see ChEMBL document CHEMBL1146360, “Benzoic acid and pyridine derivatives as inhibitors of Trypanosoma cruzi trans-sialidase” (Bioorg Med Chem, 2007).
